Results: ChEMBL document CHEMBL1122808, “Substituent effects on reactivity and spectral parameters of cephalosporins” (J Med Chem, 1984)
“And” between values parts separate entries of the source, which are not always exact repeats. Equal entries are not always repeated.

Assay: Hydrolysis rate constant at pH 9.6
Format: ADME
Details: buffer
Outline: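 Alkaline hydrolysis was followed by UV spectrophotometry on aqueous cephalosporin solutions at 6 × 10^-4 M and 35.0 ± 0.1 °C, with pH held at 9.60 ± 0.02 by borate buffer.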

k | Compound
0.126 h⁻¹ | Cn1nnnc1SCC1=C(C(=O)O)N2C(=O)C(NC(=O)Cc3cccs3)C2SC1 (configuration not stated)
0.095 h⁻¹ | O=C(Cc1cccs1)NC1C(=O)N2C(C(=O)O)=C(CSc3nc4ccccc4s3)CSC12 (configuration not stated)
> 3 h⁻¹ | CC(=O)OCC1=C(C(=O)O)N2C(=O)C(NC(=O)NCc3cccs3)C2SC1 (configuration not stated)
0.147 h⁻¹ | CC(=O)OCC1=C(C(=O)O)N2C(=O)C(NC(=O)Cc3cccs3)C2SC1 (configuration not stated)
0.067 h⁻¹ | CCN(CC)C(=S)SCC1=C(C(=O)O)N2C(=O)C(NC(=O)Cc3cccs3)C2SC1 (configuration not stated)
0.12 h⁻¹ | Cc1nnc(SCC2=C(C(=O)O)N3C(=O)C(NC(=O)Cc4cccs4)C3SC2)s1 (configuration not stated)
0.53 h⁻¹ | O=C(Cc1cccs1)NC1C(=O)N2C(C(=O)[O-])=C(C[n+]3ccccc3)CSC12 (configuration not stated)
0.019 h⁻¹ | O=C(Cc1cccs1)NC1C(=O)N2C(C(=O)O)=C(CSC3=CCC=CC3)CSC12 (configuration not stated)
0.157 h⁻¹ | CC(=O)OCC1=C(C(=O)O)N2C(=O)C(NC(=O)CSc3ccncc3)C2SC1 (configuration not stated)
0.028 h⁻¹ | O=C(Cc1cccs1)NC1C(=O)N2C(C(=O)O)=C(CSc3c[nH]nn3)CSC12 (configuration not stated)
0.122 h⁻¹ | Cn1nnnc1SCC1=C(C(=O)O)N2C(=O)C(NC(=O)C(C(=O)[O-])c3cccs3)C2SC1.[Na+] (configuration not stated)
0.57 h⁻¹ | NC(=O)c1ccc[n+](CC2=C(C(=O)[O-])N3C(=O)C(NC(=O)Cc4cccs4)C3SC2)c1 (configuration not stated)

Further lines, the molecule ahead of its results:

Compound | k
Cn1nnnc1SCC1=C(C(=O)O)N2C(=O)C(NC(=O)C(Br)c3cccs3)C2SC1 (configuration not stated) | 0.21 h⁻¹
Cc1nnc(SCC2=C(C(=O)O)N3C(=O)[C@@H](NC(=O)Cn4cnnn4)[C@H]3SC2)s1 [CEFAZOLIN] | 0.107 h⁻¹
Cc1nc(CC(=O)NC2C(=O)N3C(C(=O)O)=C(CSc4nnc(C)s4)CSC23)no1 (configuration not stated) | 0.104 h⁻¹
CC1=C(C(=O)O)N2C(=O)C(NC(=O)Cc3noc(C)n3)C2SC1 (configuration not stated) | 0.021 h⁻¹
CC1=C(C(=O)O)N2C(=O)C(NC(=O)Cc3ccccc3)C2SC1 (configuration not stated) | 0.017 h⁻¹
Cc1nc(CC(=O)NC2C(=O)N3C(C(=O)O)=C(CSc4nnc(C)o4)CSC23)no1 (configuration not stated) | 0.105 h⁻¹
CC(=O)OCC1=C(C(=O)O)N2C(=O)[C@@H](N)[C@H]2SC1 | 0.037 h⁻¹
Cc1nc(CC(=O)NC2C(=O)N3C(C(=O)O)=C(CSc4c[nH]nn4)CSC23)no1 (configuration not stated) | 0.026 h⁻¹
CC1=C(C(=O)O)N2C(=O)[C@@H](NC(=O)[C@H](N)c3ccccc3)[C@H]2SC1 [CEPHALEXIN ANHYDROUS] | 0.058 h⁻¹
CC1=C(C(=O)O)N2C(=O)C(NC(=O)C(N)C3=CCC=CC3)C2SC1 (configuration not stated) | 0.056 h⁻¹
CC(C(=O)NC1C(=O)N2C(C(=O)O)=C(CSc3nnnn3C)CSC12)c1cccs1 (configuration not stated) | 0.112 h⁻¹

Assay: Hydrolysis rate constant at pH 10
Format: ADME
Details: buffer

k | Compound
0.378 h⁻¹ | CC(=O)OCC1=C(C(=O)O)N2C(=O)C(NC(=O)COc3ccccc3)C2SC1 (configuration not stated)
0.36 h⁻¹ | CC(=O)OCC1=C(C(=O)O)N2C(=O)C(NC(=O)Cc3ccccc3)C2SC1 (configuration not stated)
0.349 h⁻¹ and 0.3 h⁻¹ | CC(=O)OCC1=C(C(=O)O)N2C(=O)C(NC(=O)Cc3cccs3)C2SC1 (configuration not stated)
0.079 h⁻¹ | CSCC1=C(C(=O)O)N2C(=O)C(NC(=O)Cc3cccs3)C2SC1 (configuration not stated)
0.857 h⁻¹ | O=C(COc1ccccc1)NC1C(=O)N2C(C(=O)[O-])=C(C[n+]3ccccc3)CSC12 (configuration not stated)
0.675 h⁻¹ and 1.08 h⁻¹ | O=C(Cc1cccs1)NC1C(=O)N2C(C(=O)[O-])=C(C[n+]3ccccc3)CSC12 (configuration not stated)
0.038 h⁻¹ | CC1=C(C(=O)O)N2C(=O)C(NC(=O)Cc3cccs3)C2SC1 (configuration not stated)
0.084 h⁻¹ | O=C(COc1ccccc1)NC1C(=O)N2C(C(=O)O)=C(CO)CSC12 (configuration not stated)

Continued, molecule first:

Compound | k
Cc1nnc(SCC2=C(C(=O)O)N3C(=O)[C@@H](NC(=O)Cn4cnnn4)[C@H]3SC2)s1 [CEFAZOLIN] | 0.217 h⁻¹
CC1=C(C(=O)O)N2C(=O)C(NC(=O)Cc3ccccc3)C2SC1 (configuration not stated) | 0.033 h⁻¹
CC1=C(C(=O)O)N2C(=O)[C@@H](NC(=O)[C@H](N)c3ccccc3)[C@H]2SC1 [CEPHALEXIN ANHYDROUS] | 0.145 h⁻¹
CC1=C(C(=O)O)N2C(=O)C(NC(=O)COc3ccccc3)C2SC1 (configuration not stated) | 0.049 h⁻¹
CC1=C(C(=O)O)N2C(=O)C(NC(=O)C(N)C3=CCC=CC3)C2SC1 (configuration not stated) | 0.067 h⁻¹
CC1=C(C(=O)O)N2C(=O)C(N)C2SC1 (configuration not stated) | 0.0097 h⁻¹
